Data reported in ChEMBL document CHEMBL1142294, “Design and synthesis of benzo-lipoxin A4 analogs with enhanced stability and potent anti-inflammatory properties” (Bioorg Med Chem Lett, 2008).

Tests used:
[1] = Stability assessed as rate of NADH formation in presence of eicosanoid oxido-reductase; assay type: ADME
In short: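 Compound at ~15 μM incubated with 50 ng recombinant eicosanoid oxido-reductase in 0.1 M Tris–HCl pH 9.0 with 1 mM NAD⁺, 37 °C, 25 min, while NADH formation was monitored. Initial velocity was taken by linear regression over the linear phase of conversion. Values are means ± SEM, n = 3.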

[2] = tested on: Mus musculus; assay: Antiinflammatory activity against FVB mouse assessed as inhibition of zymosan-induced neutrophil infiltration at 15 ug/kg, iv relative to control; assay type: functional
In short: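 Male FVB mice, 6–8 weeks old, given 15 μg kg⁻¹ by intravenous bolus into the tail vein in 100 μL sterile saline, then an intraperitoneal injection of zymosan A (1 mg/1 mL). Peritoneal lavage was collected at 2 h, and total leukocytes, PMNs and monocytes were counted. PMN inhibition is relative to zymosan A plus saline vehicle. Values are means ± SEM, n = 5–10.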

CCCCC[C@H](O)/C=C/C=C\C=C\C=C\[C@@H](O)[C@@H](O)CCCC(=O)O [LIPOXIN A4]
Stability [1]: 2.42 µM/min

CCCCC[C@@H](O)/C=C/C=C\C=C\C=C\[C@@H](O)[C@@H](O)CCCC(=O)O
Stability [1]: 0.21 µM/min

CCCCC[C@@H](O)/C=C/c1ccccc1/C=C/[C@@H](O)[C@@H](O)CCCC(=O)OC
inhibition in vivo at 0.015 mg/kg [2]: 32.2% | Stability [1]: 0.19 µM/min

COC(=O)CCC[C@H](O)[C@H](O)/C=C/C=C/C=C\C=C\[C@H](O)COc1ccc(F)cc1
inhibition in vivo at 0.015 mg/kg [2]: 40.5%

CCCCC[C@@H](O)/C=C/C=C/c1ccccc1/C=C/[C@@H](O)[C@@H](O)CCCC(=O)OC
inhibition in vivo at 0.015 mg/kg [2]: 17.3% | Stability [1]: 0.14 µM/min

CCCCCC(O)c1ccccc1/C=C/[C@@H](O)[C@@H](O)CCCC(=O)OC (mixture of isomers)
inhibition in vivo at 0.015 mg/kg [2]: 22.3% | Stability [1]: 0.09 µM/min

CCCCC[C@@H](O)/C=C/c1cccc(/C=C/[C@@H](O)[C@@H](O)CCCC(=O)OC)c1
inhibition in vivo at 0.015 mg/kg [2]: 32% | Stability [1]: 0.45 µM/min

CCCCCC/C=C/c1ccccc1/C=C/[C@@H](O)[C@@H](O)CCCC(=O)OC
inhibition in vivo at 0.015 mg/kg [2]: 23.9% | Stability [1]: 0.04 µM/min
